Data set [1] has as its system Mus musculus. Description: Neurotoxicity in Kunming mouse assessed as minimum motor impairment at 300 mg/kg, ip after 4 hrs by rotarod test. Also noted: dose 300 mg/kg, route intraperitoneal. It counts as toxicity, organism-based. As to conditions: in vivo. An outline of the steps:
(§1)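 Rotorod neurotoxicity in male Kunming mice (20 ± 2.0 g) given ip doses of 30, 100 or 300 mg/kg as a suspension in 0.5% methylcellulose, one to four mice per dose. Motor impairment was examined at 0.5 h and 4.0 h after injection. Reported as number of animals showing toxicity/number tested.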
Background: The rotarod test checks motor coordination on a turning rod.

Data set [2] relates to Mus musculus. The data set can be described thus: Neurotoxicity in Kunming mouse assessed as minimum motor impairment at 30 mg/kg, ip after 4 hrs by rotarod test. It counts as toxicity, organism-based. Also noted: dose 30 mg/kg, route intraperitoneal. As to conditions: in vivo. An outline of the steps:
as §1

Data set [3] has as its system Mus musculus. Description: Anticonvulsant activity in Kunming mouse assessed as protection against subcutaneous pentylenetetrazole-induced seizures at 300 mg/kg, ip after 0.5 hrs. Also noted: dose 300 mg/kg. It counts as functional, organism-based. The gist of the method: (§2)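 Male Kunming mice (20 ± 2.0 g) received the compound ip as a suspension in 0.5% methylcellulose at 30, 100 or 300 mg/kg, one to four mice per dose. Pentylenetetrazole in 0.9% saline was given sc at 0.5 h and 4.0 h after dosing. Protection meant no threshold seizure (one clonic spasm episode of at least 5 s). Scored as protected/tested.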

For data set [4], the system named is Mus musculus. Description: Neurotoxicity in Kunming mouse assessed as minimum motor impairment at 30 mg/kg, ip after 0.5 hrs by rotarod test. It counts as toxicity, organism-based. Also noted: dose 30 mg/kg, route intraperitoneal. Particulars: in vivo. An outline of the steps:
as §1

Data set [5] deals with Mus musculus. The data set can be described thus: Anticonvulsant activity in Kunming mouse assessed as protection against subcutaneous pentylenetetrazole-induced seizures at 300 mg/kg, ip after 4 hrs. It is filed as functional, organism-based. Set-up: dose 300 mg/kg. The gist of the method:
as §2

Data set [6] has as its system Mus musculus. Description: Anticonvulsant activity in Kunming mouse assessed as protection against maximal electroshock-induced seizures at 100 mg/kg, ip after 0.5 hrs. It counts as functional, organism-based. Set-up: dose 100 mg/kg. (In general: Protection in the maximal electroshock model is a classic sign of anticonvulsant action.)
For data set [7], the system named is Mus musculus. Description: Anticonvulsant activity in Kunming mouse assessed as protection against subcutaneous pentylenetetrazole-induced seizures at 100 mg/kg, ip after 4 hrs. It is filed as functional, organism-based. Set-up: dose 100 mg/kg. The gist of the method: as §2
Data set [8] deals with Mus musculus. Description: Anticonvulsant activity in Kunming mouse assessed as protection against maximal electroshock-induced seizures at 30 mg/kg, ip after 4 hrs. It counts as functional, organism-based. Also noted: dose 30 mg/kg.
Data set [9] has as its system Mus musculus. The data set can be described thus: Anticonvulsant activity in Kunming mouse assessed as protection against subcutaneous pentylenetetrazole-induced seizures at 30 mg/kg, ip after 0.5 hrs. Set-up: dose 30 mg/kg. It is filed as functional, organism-based. An outline of the steps:
as §2

The test system of data set [10] is Mus musculus. The data set can be described thus: Anticonvulsant activity in Kunming mouse assessed as protection against subcutaneous pentylenetetrazole-induced seizures at 100 mg/kg, ip after 0.5 hrs. It counts as functional, organism-based. Also noted: dose 100 mg/kg. An outline of the steps: as §2
Data set [11] concerns Mus musculus. The data set can be described thus: Anticonvulsant activity in Kunming mouse assessed as protection against maximal electroshock-induced seizures at 300 mg/kg, ip after 4 hrs. It is filed as functional, organism-based. Also noted: dose 300 mg/kg.
The test system of data set [12] is Mus musculus. Description: Neurotoxicity in Kunming mouse assessed as minimum motor impairment at 100 mg/kg, ip after 0.5 hrs by rotarod test. It is filed as toxicity, organism-based. Set-up: dose 100 mg/kg, route intraperitoneal. Particulars: in vivo. The gist of the method:
as §1

Data set [13] deals with Mus musculus. Description: Anticonvulsant activity in Kunming mouse assessed as protection against maximal electroshock-induced seizures at 30 mg/kg, ip after 0.5 hrs. Also noted: dose 30 mg/kg. It is filed as functional, organism-based.
The subject of data set [14] is Mus musculus. The data set can be described thus: Anticonvulsant activity in Kunming mouse assessed as protection against subcutaneous pentylenetetrazole-induced seizures at 30 mg/kg, ip after 4 hrs. Also noted: dose 30 mg/kg. It is filed as functional, organism-based. An outline of the steps:
as §2

In data set [15] the test system is Mus musculus. The data set can be described thus: Neurotoxicity in Kunming mouse assessed as minimum motor impairment at 100 mg/kg, ip after 4 hrs by rotarod test. It is filed as toxicity, organism-based. Also noted: dose 100 mg/kg, route intraperitoneal. As to conditions: in vivo. The gist of the method:
as §1

The subject of data set [16] is Mus musculus. Description: Neurotoxicity in Kunming mouse assessed as minimum motor impairment at 300 mg/kg, ip after 0.5 hrs by rotarod test. It is filed as toxicity, organism-based. Set-up: dose 300 mg/kg, route intraperitoneal. As to conditions: in vivo. The gist of the method:
as §1

Data set [17] concerns Mus musculus. The data set can be described thus: Anticonvulsant activity in Kunming mouse assessed as protection against maximal electroshock-induced seizures at 100 mg/kg, ip after 4 hrs. It counts as functional, organism-based. Also noted: dose 100 mg/kg.
Data set [18] has as its system Mus musculus. The data set can be described thus: Anticonvulsant activity in Kunming mouse assessed as protection against maximal electroshock-induced seizures at 300 mg/kg, ip after 0.5 hrs. Set-up: dose 300 mg/kg. It counts as functional, organism-based.

Activity calls are given as the source filed them.

For `CCCC1CC12NC(=O)N(C)C2=O` (stereo unspecified), the Activity result is “Toxic” in the data set on Mus musculus [1]; “Non-toxic” with Mus musculus [2]; “Toxic” in the data set on Mus musculus [4]; “Non-toxic” with Mus musculus [12]; “Non-toxic” in the data set with Mus musculus [15]; “Toxic” in the data set on Mus musculus [16]. The result in the data set with Mus musculus [3], in the data set with Mus musculus [5], in the data set with Mus musculus [7], in the data set with Mus musculus [8], in the data set on Mus musculus [9] and in the data set with Mus musculus [10] was inactive. Also, the result in the data set with Mus musculus [13] and in the data set with Mus musculus [14] was inactive. Also, the result in the data set with Mus musculus [6] and in the data set with Mus musculus [11] was Active.
Take `CCC1CC12NC(=O)N(C)C2=O` (stereo unspecified): the Activity result in the data set with Mus musculus [2], in the data set with Mus musculus [4], with Mus musculus [12], in the data set with Mus musculus [15] and in the data set on Mus musculus [16] was “Non-toxic” throughout. The outcome in the data set on Mus musculus [3], in the data set on Mus musculus [17], in the data set on Mus musculus [7], in the data set on Mus musculus [8], in the data set on Mus musculus [9] and in the data set on Mus musculus [10] was inactive. Besides, the outcome in the data set on Mus musculus [13] and with Mus musculus [14] was inactive. For the same molecule, the outcome with Mus musculus [11] and in the data set with Mus musculus [18] was Active.
Take `COc1ccc(C2CC23NC(=O)N(C)C3=O)cc1OC` (stereo unspecified): the Activity result in the data set on Mus musculus [2], in the data set on Mus musculus [4], in the data set with Mus musculus [12] and in the data set with Mus musculus [15] was “Non-toxic” throughout. For the same molecule, the outcome with Mus musculus [6], with Mus musculus [11] and in the data set with Mus musculus [13] was Active. Further, the outcome in the data set with Mus musculus [7], in the data set on Mus musculus [8], in the data set on Mus musculus [9], with Mus musculus [10] and in the data set with Mus musculus [14] was inactive.
`CC(C)CC1CC12NC(=O)N(C)C2=O` (stereo unspecified): the Activity result in the data set on Mus musculus [1] is given as “Non-toxic”; with Mus musculus [2], “Non-toxic”; in the data set on Mus musculus [4], “Toxic”; in the data set on Mus musculus [12], “Non-toxic”; with Mus musculus [15], “Non-toxic”; with Mus musculus [16] it was “Toxic”. For the same molecule, the outcome in the data set with Mus musculus [5], in the data set with Mus musculus [7], with Mus musculus [8], with Mus musculus [10] and in the data set on Mus musculus [14] was inactive. Moreover, the outcome with Mus musculus [6], with Mus musculus [9] and in the data set with Mus musculus [13] was Active.
With `Cc1ccc(C2CC23NC(=O)N(C)C3=O)cc1` (stereo unspecified), the Activity result in the data set on Mus musculus [1] is “Non-toxic”; in the data set with Mus musculus [2], “Non-toxic”; in the data set with Mus musculus [4], “Non-toxic”; in the data set on Mus musculus [12], “Non-toxic”; with Mus musculus [15], “Non-toxic”; in the data set on Mus musculus [16], “Toxic”. Besides, the outcome with Mus musculus [6] and in the data set on Mus musculus [13] was Active. The outcome with Mus musculus [7], with Mus musculus [8], in the data set with Mus musculus [9], with Mus musculus [10] and in the data set on Mus musculus [14] was inactive.
On to `COc1cc(C2CC23NC(=O)N(C)C3=O)cc(OC)c1OC` (stereo unspecified), for which the Activity result in the data set on Mus musculus [1], in the data set with Mus musculus [2], with Mus musculus [4], in the data set on Mus musculus [12], in the data set on Mus musculus [15] and in the data set on Mus musculus [16] was “Non-toxic” throughout. Moreover, the outcome in the data set on Mus musculus [17], with Mus musculus [7], with Mus musculus [8], with Mus musculus [9], with Mus musculus [10] and with Mus musculus [13] was inactive. Moreover, the outcome in the data set on Mus musculus [14] was inactive. For the same molecule, the result in the data set with Mus musculus [6] and in the data set with Mus musculus [11] was Active.
On to `COc1ccc(C2CC23NC(=O)N(C)C3=O)cc1` (stereo unspecified), for which the Activity entry with Mus musculus [1], with Mus musculus [2], in the data set with Mus musculus [4], in the data set on Mus musculus [12], in the data set with Mus musculus [15] and with Mus musculus [16] was “Non-toxic” throughout. The outcome with Mus musculus [5], in the data set with Mus musculus [17], in the data set on Mus musculus [7], in the data set with Mus musculus [8], in the data set on Mus musculus [9] and in the data set on Mus musculus [10] was inactive. In addition, the outcome in the data set with Mus musculus [13] and in the data set with Mus musculus [14] was inactive. For the same molecule, the result in the data set on Mus musculus [11] and in the data set on Mus musculus [18] was Active.
With `CC(C)C1CC12NC(=O)N(C)C2=O` (stereo unspecified), the Activity entry with Mus musculus [2], in the data set with Mus musculus [4], with Mus musculus [12], in the data set on Mus musculus [15] and in the data set with Mus musculus [16] was “Non-toxic” each time. For the same molecule, the outcome with Mus musculus [3], in the data set with Mus musculus [5], in the data set with Mus musculus [7], in the data set on Mus musculus [9], with Mus musculus [10] and in the data set with Mus musculus [14] was inactive. The outcome with Mus musculus [6], in the data set with Mus musculus [11] and with Mus musculus [13] was Active.
`CN1C(=O)NC2(CC2c2ccc(Cl)cc2)C1=O` (stereo unspecified): the Activity result is “Non-toxic” in the data set on Mus musculus [2], “Non-toxic” with Mus musculus [4], “Toxic” in the data set with Mus musculus [12] and “Toxic” with Mus musculus [15]. Also, the outcome with Mus musculus [5], in the data set with Mus musculus [17], with Mus musculus [7], in the data set on Mus musculus [8], in the data set with Mus musculus [9] and in the data set with Mus musculus [10] was inactive. Further, the result in the data set with Mus musculus [13] and with Mus musculus [14] was inactive. Besides, the outcome in the data set with Mus musculus [6] was Active.
`COc1ccc(OC)c(C2CC23NC(=O)N(C)C3=O)c1` (stereo unspecified): the Activity entry in the data set with Mus musculus [2], in the data set on Mus musculus [4], in the data set with Mus musculus [12] and with Mus musculus [15] was “Non-toxic” each time. Moreover, the result with Mus musculus [3], in the data set with Mus musculus [5], with Mus musculus [7], in the data set with Mus musculus [8], in the data set with Mus musculus [9] and in the data set on Mus musculus [10] was inactive. Moreover, in the data set on Mus musculus [14], the outcome was inactive. The result with Mus musculus [6] and with Mus musculus [13] was Active.
Turning to `CCC(CC)C1CC12NC(=O)N(C)C2=O` (stereo unspecified), the Activity entry with Mus musculus [1], with Mus musculus [2], with Mus musculus [4], in the data set on Mus musculus [12], in the data set with Mus musculus [15] and with Mus musculus [16] was “Non-toxic” in each case. The result with Mus musculus [3], in the data set with Mus musculus [17], in the data set on Mus musculus [7], in the data set with Mus musculus [8], with Mus musculus [9] and with Mus musculus [10] was inactive. Moreover, the result in the data set on Mus musculus [13] and in the data set on Mus musculus [14] was inactive. In addition, the outcome in the data set on Mus musculus [18] was Active.
